# Assay results from PubChem BioAssay AID651924 (Vanderbilt Specialized Chemistry Center, 2012).
# The source made the active and inactive calls. No rule for the calls is given here.
# Molecular target: Muscarinic acetylcholine receptor M2 (Homo sapiens) (UniProt P08172)
# Assay: human M2 receptor potentiation, selectivity assay for M5 PAM project, CHO cells (AID 651924)
# How it was run: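 Test system: CHO-K1 cells expressing human M2 muscarinic receptor with Gqi5; Timing: compound pre-incubation 1.5 min, acetylcholine stimulation 50 s, 25 °C; Probe or stimulus: acetylcholine EC20; Medium: HBSS with HEPES and probenecid, pH 7.4; Read-out basis: % of maximal acetylcholine response; Signal: calcium fluorescence with Fluo-4 AM, dye loaded 45–60 min at 37 °C.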
# Chain of Muscarinic acetylcholine receptor M2 (Homo sapiens) (P08172 whole entry, looked up): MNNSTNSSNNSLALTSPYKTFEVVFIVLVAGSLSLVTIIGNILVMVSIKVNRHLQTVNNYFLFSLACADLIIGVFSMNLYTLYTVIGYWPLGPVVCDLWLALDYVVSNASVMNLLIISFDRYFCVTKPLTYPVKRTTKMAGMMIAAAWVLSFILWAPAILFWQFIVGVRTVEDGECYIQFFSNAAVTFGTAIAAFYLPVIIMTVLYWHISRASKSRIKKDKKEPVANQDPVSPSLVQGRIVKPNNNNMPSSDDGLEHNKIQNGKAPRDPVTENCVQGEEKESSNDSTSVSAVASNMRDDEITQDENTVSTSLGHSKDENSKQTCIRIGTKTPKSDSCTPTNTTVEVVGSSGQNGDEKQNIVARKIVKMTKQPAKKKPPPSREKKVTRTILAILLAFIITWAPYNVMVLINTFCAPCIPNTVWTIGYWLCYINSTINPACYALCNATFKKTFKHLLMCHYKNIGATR
smiles,measurement,value
O=C1C(=O)N(CCOc2ccccc2)c2ccc(OC(F)(F)F)cc21,outcome,inactive
